Results: ChEMBL document CHEMBL4261548, “Mitochondria-targeted betulinic and ursolic acid derivatives: synthesis and anticancer activity” (Medchemcomm, 2017)
The source made the active and inactive calls. The calls are words filed in the database; no cut-off is given here.

What was measured:
MCF7 = assay: Cytotoxicity against human MCF7 cells assessed as decrease in cell viability by trypan blue test; type: functional, cell-based
Splenocyte = assay: Cytotoxicity against BALB/c mouse splenocytes assessed as decrease in cell viability by trypan blue test; type: cell-based
[1] = Cytotoxicity against human Tet21N cells assessed as decrease in cell viability by trypan blue test; type: functional, cell-based
HCT-116 [2] = assay: Induction of apoptosis in human HCT116 cells assessed as release of cytochrome C from mitochondria at 3.5 uM by SDS/PAGE analysis; type: functional, cell-based
How it was run: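 HCT116 cells at about 1 × 10^6 per 100 μl were permeabilized with 0.01% digitonin in 150 mM KCl, 1 mM MgCl2, 0.2 mM EGTA and 5 mM Tris for 10 min at room temperature. Supernatant (cytosol) and pellet (mitochondria) were separated by centrifugation. Cytochrome c in each fraction was detected by 15% SDS-PAGE and western blot.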

HCT-116 [3] = assay: Inhibition of mitochondrial respiration in human HCT116 cells after 24 hrs in presence of oligomycin/CCCP/rotenone/antimycin; type: functional, cell-based
How it was run: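 About 15 000 HCT116 cells per well adhered overnight and were treated for 24 h. They were then held 1 h at 37 °C without CO2 in unbuffered DMEM (5 mM glucose, 2 mM glutamine, pH 7.4). Oxygen consumption was measured by Seahorse XF-96: basal, then sequential oligomycin, CCCP, and rotenone plus antimycin A. Data were normalized to total protein per well.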

HCT-116 [4] = assay: Induction of apoptosis in human HCT116 cells assessed as caspase-3 cleavage using DEVD-AMC as substrate by fluorescence assay; type: functional, cell-based
Homo sapiens [5] = species on record: Homo sapiens; assay: Induction of apoptosis in human Tet21N cells assessed as caspase-3 cleavage using DEVD-AMC as substrate by fluorescence assay; type: functional, cell-based
HCT-116 [6] = assay: Cell cycle arrest in human HCT116 cells assessed as accumulation at sub-G1 phase by propidium iodide staining-based flow cytometric method (reference value: 0.8%); type: functional
Homo sapiens [7] = species on record: Homo sapiens; assay: Induction of apoptosis in human Tet21N cells assessed as PARP cleavage at 5 to 15 uM by Western blot analysis; type: functional, cell-based
How it was run: (§1)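 Whole-cell lysates in lysis buffer with protease inhibitors, 10 min room temperature; insoluble material cleared at 13 000 rpm, 20 min, 4 °C; equal protein loaded for SDS-PAGE and blotted; membranes blocked 1 h in 5% non-fat milk; PARP cleavage detected by ECL. HCT116 and RKO in DMEM, SK-N-BE(2) and Tet21N in RPMI 1640 with 10% FCS; Tet21N medium also hygromycin 100 μg ml–1 and geneticin 200 μg ml–1.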

HCT-116 [8] = assay: Inhibition of mitochondrial respiration in human HCT116 cells at 1 to 2 uM after 24 hrs in presence of oligomycin/CCCP/rotenone/antimycin; type: functional, cell-based
How it was run: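 About 15 000 cells per well adhered overnight, then treated 24 h. Washed and held 1 h at 37 °C without CO2 in unbuffered DMEM (5 mM glucose, 2 mM glutamine, pH 7.4). Seahorse XF-96 oxygen consumption read: basal, then oligomycin (proton leak), CCCP (spare capacity), rotenone plus antimycin A (non-mitochondrial). Normalized to total protein per well.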

RKO = assay: Induction of apoptosis in human RKO cells assessed as PARP cleavage at 50 uM by Western blot analysis; type: functional, cell-based; how it was run: as §1
HCT-116 [9] = assay: Induction of apoptosis in human HCT116 cells assessed as PARP cleavage at 20 uM by Western blot analysis; type: functional, cell-based; how it was run: as §1
Homo sapiens [10] = species on record: Homo sapiens; assay: Induction of apoptosis in human SK-N-BE(2) cells assessed as PARP cleavage at 50 uM by Western blot analysis; type: functional, cell-based; how it was run: as §1

Row | Structure (SMILES) | IC50 (MCF7; Homo sapiens, MCF7) | IC50 (Splenocyte) | IC50 ([1]; Homo sapiens) | Activity (HCT-116 [2]) | other results
1 | C=C(C)[C@@H]1CC[C@]2(C(=O)OCCOCCOCC[P+](c3ccccc3)(c3ccccc3)c3ccccc3)CC[C@]3(C)[C@H](CC[C@@H]4[C@@]5(C)CC[C@H](OC(=O)C(Cl)Cl)C(C)(C)[C@@H]5CC[C@]43C)[C@@H]12 | 2310 nM | 660 nM | 950 nM | Active | 
2 | C=C(C)[C@@H]1CC[C@]2(C(=O)OCCOCCOCC[P+](c3ccccc3)(c3ccccc3)c3ccccc3)CC[C@]3(C)[C@H](CC[C@@H]4[C@@]5(C)CC[C@H](OC(C)=O)C(C)(C)[C@@H]5CC[C@]43C)[C@@H]12 [listing 1 of 2 here] |  |  |  | Active | inhibition (HCT-116 [3]): Dose-dependent effect
3 | C[C@H]1[C@H](C)CC[C@]2(C(=O)OCCCC[P+](c3ccccc3)(c3ccccc3)c3ccccc3)CC[C@]3(C)C(=CC[C@@H]4[C@@]5(C)CC[C@H](OC(=O)C(Cl)Cl)C(C)(C)[C@@H]5CC[C@]43C)[C@H]12 | 2760 nM | 1750 nM | 4400 nM | Active | 
4 | C[C@H]1[C@H](C)CC[C@]2(C(=O)OCCOCCOCC[P+](c3ccccc3)(c3ccccc3)c3ccccc3)CC[C@]3(C)C(=CC[C@@H]4[C@@]5(C)CC[C@H](O)C(C)(C)[C@@H]5CC[C@]43C)[C@H]12 | 1590 nM |  | 810 nM | Active | 
5 | C=C(C)[C@@H]1CC[C@]2(C(=O)OCCOCCOCC[P+](c3ccccc3)(c3ccccc3)c3ccccc3)CC[C@]3(C)[C@H](CC[C@@H]4[C@@]5(C)CC[C@H](O)C(C)(C)[C@@H]5CC[C@]43C)[C@@H]12 | 700 nM |  | 740 nM | Active | inhibition (HCT-116 [3]): Dose-dependent effect; Activity (HCT-116 [4]): Active; Activity (Homo sapiens [5]): Active
6 | C=C(C)[C@@H]1CC[C@]2(C(=O)OCCCC[P+](c3ccccc3)(c3ccccc3)c3ccccc3)CC[C@]3(C)[C@H](CC[C@@H]4[C@@]5(C)CC[C@H](OC(=O)C(Cl)Cl)C(C)(C)[C@@H]5CC[C@]43C)[C@@H]12 | 800 nM | 1950 nM | 1260 nM | Active | 
7 | C=C(C)[C@@H]1CC[C@]2(C(=O)OCCOCCOCC[P+](c3ccccc3)(c3ccccc3)c3ccccc3)CC[C@]3(C)[C@H](CC[C@@H]4[C@@]5(C)CC[C@H](OC(C)=O)C(C)(C)[C@@H]5CC[C@]43C)[C@@H]12.[Br-] | 850 nM |  | 980 nM |  | Activity (HCT-116 [6]): 29.9%
8 | C[C@H]1[C@H](C)CC[C@]2(C(=O)OCCOCCOCC[P+](c3ccccc3)(c3ccccc3)c3ccccc3)CC[C@]3(C)C(=CC[C@@H]4[C@@]5(C)CC[C@H](OC(=O)C(Cl)Cl)C(C)(C)[C@@H]5CC[C@]43C)[C@H]12 | 3900 nM | 1130 nM | 1180 nM | Active | 
9 | C=C(C)[C@@H]1CC[C@]2(C(=O)OCCOCCOCC[P+](c3ccccc3)(c3ccccc3)c3ccccc3)CC[C@]3(C)[C@H](CC[C@@H]4[C@@]5(C)CC[C@H](OC(C)=O)C(C)(C)[C@@H]5CC[C@]43C)[C@@H]12 [listing 2 of 2 here] |  |  |  |  | IC50 (MCF7; mcf7): 1510 nM; IC50 [1]: 1280 nM
10 | C=C(C)[C@@H]1CC[C@]2(C(=O)O)CC[C@]3(C)[C@H](CC[C@@H]4[C@@]5(C)CC[C@H](O)C(C)(C)[C@@H]5CC[C@]43C)[C@@H]12 [BETULINIC ACID] | > 25000 nM |  |  | inactive | Activity (Homo sapiens [7]): Active; inhibition (HCT-116 [8]): inactive; Activity (HCT-116 [4]): inactive; Activity (RKO): Active; Activity (HCT-116 [9]): Active; Activity (Homo sapiens [10]): Active; Activity (HCT-116 [6]): 2.2%; Activity (Homo sapiens [5]): inactive
11 | C[C@H]1[C@H](C)CC[C@]2(C(=O)O)CC[C@]3(C)C(=CC[C@@H]4[C@@]5(C)CC[C@H](OC(=O)C(Cl)Cl)C(C)(C)[C@@H]5CC[C@]43C)[C@H]12 | > 20000 nM |  | > 10000 nM |  | 
12 | C=C(C)[C@@H]1CC[C@]2(C(=O)O)CC[C@]3(C)[C@H](CC[C@@H]4[C@@]5(C)CC[C@H](OC(=O)C(Cl)Cl)C(C)(C)[C@@H]5CC[C@]43C)[C@@H]12 | 15900 nM |  | 4900 nM |  | 
